Reference: ChEMBL document CHEMBL1123589, “Phenylpiperazine-based radiopharmaceuticals for brain imaging. 3. Synthesis and evaluation of radioiodinated 1-alkyl-4-phenylpiperazines” (J Med Chem, 1987)
Values joined by “and” are separate entries in the source; they are usually repeats but may differ in a detail not shown here. Equal entries are not always repeated.

Assays:
Conditions in all cases: in vivo
Canis familiaris [1] = experiment: The biodistribution of the [131I]-labeled compound in dog (mass= 5.7 kg), 2 hr after intravenous injection was evaluated in fat (ID.kg/g); type: ADME, organism-based, Canis lupus familiaris, Adipose tissue
Method in brief: (§1)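 One female dog (5.7 kg) premedicated im with acepromazine maleate, then anesthetized iv with sodium nembutal/saline (1:1). Given 1.0 mCi iv of ¹³¹I-labeled agent. Killed 2 h post-dose with iv nembutal. Tissues excised, weighed and counted; blood, fat and muscle masses estimated as 7.5%, 27.5% and 40% of body weight. Expressed as % ID/organ and % ID·kg/g.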

Rattus norvegicus [2] = experiment: The biodistribution of the [125I]-labeled compound in rats after intravenous injection was evaluated in kidney at 1.00 hrs; value ranges from 0.52-0.61 (ID.kg/g); type: ADME, organism-based
Method in brief: (§2)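 Male Sprague-Dawley rats (250–300 g), under ether anesthesia, given 10–15 μCi of the NCA ¹²⁵I-labeled agent iv in 0.1 mL saline. Groups of N = 3 were killed at 0.25, 1 or 4 h. Blood and tissues were removed, weighed and counted in a γ-well scintillation counter. Values are mean % ID·kg/g (range).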

Rattus norvegicus [3] = experiment: The biodistribution of the [125I]-labeled compound in rats after intravenous injection was evaluated in blood at 0.25 hrs (ID.kg/g); type: ADME, organism-based
Method in brief: (§3)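 Male Sprague-Dawley rats (250–300 g) under ether anesthesia were given an iv injection of no-carrier-added 125I-labelled agent (10–15 μCi in 0.1 mL saline). The agent was iodinated with chloramine-T in acetate buffer and purified by C-18 HPLC. Groups of N = 3 were killed at 0.25, 1 and 4 h. Blood and tissues were weighed and γ-counted. Values are % ID·kg/g, mean (range).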

Rattus norvegicus [4] = experiment: The biodistribution of the [125I]-labeled compound in rats after intravenous injection was evaluated in heart at 0.25 hrs; value ranges from 0.26-0.32 (ID.kg/g); type: ADME, organism-based; method in brief: as §3
Rattus norvegicus [5] = experiment: The biodistribution of the [125I]-labeled compound in rats after intravenous injection was evaluated in kidney at 0.25 hr; value ranges from 0.48-0.58 (ID.kg/g); type: ADME, organism-based; method in brief: as §2
Rattus norvegicus [6] = experiment: The biodistribution of the [125I]-labeled compound in rats after intravenous injection was evaluated in blood at 1.00 hrs (ID.kg/g); type: ADME, organism-based; method in brief: as §3
Canis familiaris [7] = experiment: The biodistribution of the [131I]-labeled compound in dog (mass= 5.7 kg), 2 hr after intravenous injection was evaluated in cerebellum; type: ADME, organism-based, Canis lupus familiaris; method in brief: as §1
Rattus norvegicus [8] = experiment: The biodistribution of the [125I]-labeled compound in rats after intravenous injection was evaluated in adrenal at 4.00 hrs; value ranges from 0.81-1.19 (ID.kg/g); type: ADME, organism-based; method in brief: as §3
Canis familiaris [9] = experiment: The biodistribution of the [131I]-labeled compound in dog (mass= 5.7 kg), 2 hr after intravenous injection was evaluated in adrenal (ID.kg/g); type: ADME, organism-based, Canis lupus familiaris; method in brief: as §1
Rattus norvegicus [10] = experiment: The biodistribution of the [125I]-labeled compound in rats after intravenous injection was evaluated in brain at 0.25 hrs; value ranges from 0.32-0.38 (ID.kg/g); type: ADME, organism-based; method in brief: as §3
Rattus norvegicus [11] = experiment: The biodistribution of the [125I]-labeled compound in rats after intravenous injection was evaluated in muscle at 4.00 hrs; value ranges from 0.03-0.04 (ID.kg/g); type: ADME, organism-based, Muscle tissue
Method in brief: (§4)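 Male Sprague-Dawley rats (250–300 g) under ether anesthesia given iv 0.1 mL saline containing 10–15 μCi of NCA ¹²⁵I-labeled agent (chloramine-T iodination, HPLC-purified). Groups of 3 killed at 0.25, 1 and 4 h. Blood and tissues excised, weighed and γ-counted. Values are mean (range) of % injected dose × body mass (kg) per gram of tissue.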

Rattus norvegicus [12] = experiment: The biodistribution of the [125I]-labeled compound in rats after intravenous injection was evaluated in muscle at 1.00 hrs (ID.kg/g); type: ADME, organism-based, Muscle tissue; method in brief: as §4
Rattus norvegicus [13] = experiment: The biodistribution of the [125I]-labeled compound in rats after intravenous injection was evaluated in kidney at 4.00 hrs; value ranges from 0.32-0.42 (ID.kg/g); type: ADME, organism-based; method in brief: as §2
Canis familiaris [14] = experiment: The biodistribution of the [131I]-labeled compound in dog (mass= 5.7 kg), 2 hr after intravenous injection was evaluated in brain (ID.kg/g); type: ADME, organism-based, Canis lupus familiaris; method in brief: as §1
Rattus norvegicus [15] = experiment: The biodistribution of the [125I]-labeled compound in rats after intravenous injection was evaluated in lung at 1.00 hrs; value ranges from 1.20-1.42( ID.kg/g); type: ADME, organism-based; method in brief: as §2
Rattus norvegicus [16] = experiment: The biodistribution of the [125I]-labeled compound in rats after intravenous injection was evaluated in lung at 0.25 hrs; value ranges from 0.81-1.16 (ID.kg/g); type: ADME, organism-based; method in brief: as §2
Rattus norvegicus [17] = experiment: The biodistribution of the [125I]-labeled compound in rats after intravenous injection was evaluated in thyroid at 1.00 hrs; value ranges from 1.69-2.41 (ID.kg/g); type: ADME, organism-based, Thyroid gland; method in brief: as §4
Rattus norvegicus [18] = experiment: The biodistribution of the [125I]-labeled compound in rats after intravenous injection was evaluated in adrenal at 0.25 hrs; value ranges from 1.43-1.71 (ID.kg/g); type: ADME, organism-based; method in brief: as §3
Rattus norvegicus [19] = experiment: The biodistribution of the [125I]-labeled compound in rats after intravenous injection was evaluated in thyroid at 4.00 hrs; value ranges from 4.85-5.46 (ID.kg/g); type: ADME, organism-based, Thyroid gland; method in brief: as §4
Rattus norvegicus [20] = experiment: The biodistribution of the [125I]-labeled compound in rats after intravenous injection was evaluated in liver at 0.25 hr; value ranges from 0.27-0.39 (ID.kg/g); type: ADME, organism-based; method in brief: as §2
Canis familiaris [21] = experiment: The biodistribution of the [131I]-labeled compound in dog (mass= 5.7 kg), 2 hr after intravenous injection was evaluated in cortex; type: ADME, organism-based, Canis lupus familiaris; method in brief: as §1
Rattus norvegicus [22] = experiment: The biodistribution of the [125I]-labeled compound in rats after intravenous injection was evaluated in brain at 4.00 hrs; value ranges from 0.25-0.41 (ID.kg/g); type: ADME, organism-based; method in brief: as §3
Rattus norvegicus [23] = experiment: The biodistribution of the [125I]-labeled compound in rats after intravenous injection was evaluated in heart at 4.00 hrs; value ranges from 0.11-0.15 (ID.kg/g); type: ADME, organism-based; method in brief: as §2
Canis familiaris [24] = experiment: The biodistribution of the [131I]-labeled compound in dog (mass= 5.7 kg), 2 hr after intravenous injection was evaluated in kidney; type: ADME, organism-based, Canis lupus familiaris; method in brief: as §1
Canis familiaris [25] = experiment: The biodistribution of the [131I]-labeled compound in dog (mass= 5.7 kg), 2 hr after intravenous injection was evaluated in cerebellum (ID.kg/g); type: ADME, organism-based, Canis lupus familiaris; method in brief: as §1
Rattus norvegicus [26] = experiment: The biodistribution of the [125I]-labeled compound in rats after intravenous injection was evaluated in fat at 4.00 hrs (ID.kg/g); type: ADME, organism-based, Adipose tissue; method in brief: as §3
Rattus norvegicus [27] = experiment: The biodistribution of the [125I]-labeled compound in rats after intravenous injection was evaluated in thyroid at 0.25 hrs; value ranges from 3.39-4.05 (ID.kg/g); type: ADME, organism-based, Thyroid gland; method in brief: as §4
Canis familiaris [28] = experiment: The biodistribution of the [131I]-labeled compound in dog (mass= 5.7 kg), 2 hr after intravenous injection was evaluated in heart; type: ADME, organism-based, Canis lupus familiaris; method in brief: as §1
Rattus norvegicus [29] = experiment: The biodistribution of the [125I]-labeled compound in rats after intravenous injection was evaluated in liver at 1.00 hrs; value ranges from 0.19-0.24 (ID.kg/g); type: ADME, organism-based; method in brief: as §2
Rattus norvegicus [30] = experiment: The biodistribution of the [125I]-labeled compound in rats after intravenous injection was evaluated in fat at 0.25 hr; value ranges from 0.03-0.05 (ID.kg/g); type: ADME, organism-based, Adipose tissue; method in brief: as §3

In the case of `CCCCN1CCN(c2ccc(I)cc2)CC1`, the Biodistribution (Canis familiaris [1]) was 9.41% and 0.034%, the Biodistribution (Rattus norvegicus [2]) was 0.61% and the Biodistribution (Rattus norvegicus [3]) was 0.01 % ID·kg/g. For the same compound, the Biodistribution (Rattus norvegicus [4]) was 0.32%, the Biodistribution (Rattus norvegicus [5]) was 0.58% and the Biodistribution (Rattus norvegicus [6]) was 0.01 % ID·kg/g. The Biodistribution (Canis familiaris [7]) was 1.571%, the Biodistribution (Rattus norvegicus [8]) was 1.19% and the Biodistribution (Canis familiaris [9]) was 0.121% and 0.633%. It also gave a Biodistribution (Rattus norvegicus [10]) of 0.38%, a Biodistribution (Rattus norvegicus [11]) of 0.04% and a Biodistribution (Rattus norvegicus [12]) of 0.04 %ID·kg/g. The Biodistribution (Rattus norvegicus [13]) was 0.42%, the Biodistribution (Canis familiaris [14]) was 1.824% and 0.165% and the Biodistribution (Rattus norvegicus [15]) was 1.42%. The Biodistribution (Rattus norvegicus [16]) was 1.16%, the Biodistribution (Rattus norvegicus [17]) was 2.41% and the Biodistribution (Rattus norvegicus [18]) was 1.71%. For the same compound, the Biodistribution (Rattus norvegicus [19]) was 5.46%, the Biodistribution (Rattus norvegicus [20]) was 0.39% and the Biodistribution (Canis familiaris [21]) was 0.1%. For the same compound, the Biodistribution (Rattus norvegicus [22]) was 0.41%, the Biodistribution (Rattus norvegicus [23]) was 0.15% and the Biodistribution (Canis familiaris [24]) was 0.88%. For the same compound, the Biodistribution (Canis familiaris [25]) was 0.165%, the Biodistribution (Rattus norvegicus [26]) was 0.02% and the Biodistribution (Rattus norvegicus [27]) was 4.05%. For the same compound, the Biodistribution (Canis familiaris [28]) was 0.182%, the Biodistribution (Rattus norvegicus [29]) was 0.24% and the Biodistribution (Rattus norvegicus [30]) was 0.05%.
